Columns and labels:
Format in all cases: functional
COLO = experiment: Cytotoxicity against human COLO […] cells assessed as cell growth at 10^-5 M after 48 hrs by SRB assay; conditions: read-out: Activity
Summary of the method: (§1)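 NCI-60 screen: lines kept in RPMI 1640 with 5% FBS, seeded at 5000–40,000 cells/well by doubling time, preincubated 24 h at 37 °C in 5% CO2. Time-zero plates TCA-fixed at drug addition. DMSO stocks diluted in medium, 48 h exposure. Fixation in cold TCA (final 10% adherent, 16% suspension), 0.4% SRB stain, solubilised in 10 mM Tris base, A515. Percent growth computed against control and time-zero.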

HCT-116 = experiment: Cytotoxicity against human HCT116 cells assessed as cell growth at 10^-5 M after 48 hrs by SRB assay; conditions: HCT-116, 48 h, read-out: Activity
Summary of the method: (§2)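 NCI-60 five-dose screen. Cells were grown in RPMI 1640 with 5% FBS and seeded at 5000–40,000 cells/well according to doubling time. They were pre-incubated 24 h at 37 °C in 5% CO₂, and time-zero (Tz) plates were TCA-fixed at drug addition. Five 10-fold dilutions of DMSO stock were applied for 48 h. Read-out was SRB staining, 515 nm absorbance, with percent growth calculated versus Tz and untreated control.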

HT-29 = experiment: Cytotoxicity against human HT-29 cells assessed as cell growth at 10^-5 M after 48 hrs by SRB assay; conditions: HT-29, 48 h, read-out: Activity; summary of the method: as §2
SNB-19 [1] = experiment: Cytotoxicity against human SNB19 cells assessed as cell growth at 10^-5 M after 48 hrs by SRB assay; conditions: SNB-19, 48 h, read-out: Activity
PC-3 [2] = experiment: Growth inhibition of human PC3 cells after 48 hrs by SRB assay; conditions: PC-3, 48 h; for CC50: read-out: LC50 (the source's name)
Summary of the method: (§3)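 Adherent NCI-60 lines grown in RPMI 1640 with 5% FBS, seeded at 5000–40,000 cells/well, and preincubated 24 h at 37 °C, 5% CO2. Compound, stocked in DMSO, given either once at 10^-5 M or at five 10-fold dilutions for 48 h. Cells fixed with cold TCA (final 10%), stained with 0.4% SRB, and read at 515 nm. GI50 taken as 50% reduction in net protein increase versus time-zero and control plates.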

NCI-H322M = experiment: Cytotoxicity against human NCI-H322M cells assessed as cell growth at 10^-7 M after 48 hrs by SRB assay; conditions: read-out: Activity
HCC 2998 [3] = experiment: Cytotoxicity against human HCC2998 cells assessed as cell growth at 10^-7 M after 48 hrs by SRB assay; conditions: HCC 2998, 48 h, read-out: Activity; summary of the method: as §2
UACC-257 [4] = experiment: Cytotoxicity against human UACC257 cells assessed as cell growth at 10^-7 M after 48 hrs by SRB assay; conditions: UACC-257, 48 h, read-out: Activity
SF-539 = experiment: Cytotoxicity against human SF539 cells assessed as cell growth at 10^-4 M after 48 hrs by SRB assay; conditions: SF-539, 48 h, read-out: Activity
OVCAR-3 [5] = experiment: Cytotoxicity against human OVCAR3 cells assessed as cell growth at 10^-4 M after 48 hrs by SRB assay; conditions: OVCAR-3, 48 h, read-out: Activity
PC-3 [6] = experiment: Cytotoxicity against human PC3 cells assessed as cell growth at 10^-4 M after 48 hrs by SRB assay; conditions: PC-3, 48 h, read-out: Activity
[7] = Cytotoxicity against human NCI-ADR-RES cells assessed as cell growth at 10^-7 M after 48 hrs by SRB assay; conditions: read-out: Activity
SF-295 = experiment: Cytotoxicity against human SF295 cells assessed as cell growth at 10^-8 M after 48 hrs by SRB assay; conditions: SF-295, 48 h, read-out: Activity
SNB-19 [8] = experiment: Cytotoxicity against human SNB19 cells assessed as cell growth at 10^-8 M after 48 hrs by SRB assay; conditions: SNB-19, 48 h, read-out: Activity
HOP-92 = experiment: Cytotoxicity against human HOP92 cells assessed as cell growth at 10^-6 M after 48 hrs by SRB assay; conditions: HOP-92, 48 h, read-out: Activity
SW-620 = experiment: Cytotoxicity against human SW620 cells assessed as cell growth at 10^-6 M after 48 hrs by SRB assay; conditions: SW-620, 48 h, read-out: Activity
M14 = experiment: Cytotoxicity against human M14 cells assessed as cell growth at 10^-6 M after 48 hrs by SRB assay; conditions: M14, 48 h, read-out: Activity
UACC-257 [9] = experiment: Cytotoxicity against human UACC257 cells assessed as cell growth at 10^-6 M after 48 hrs by SRB assay; conditions: UACC-257, 48 h, read-out: Activity
OVCAR-3 [10] = experiment: Growth inhibition of human OVCAR3 cells after 48 hrs by SRB assay; conditions: OVCAR-3, 48 h; summary of the method: as §3
CCRF-CEM = experiment: Growth inhibition of human CCRF-CEM cells after 48 hrs by SRB assay; conditions: for CC50: read-out: LC50 (the source's name)
Summary of the method: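 Same 48 h NCI-60 five-dose SRB protocol. Adherent lines were fixed with cold TCA at 10% final; suspension lines such as CCRF-CEM were fixed with 16% final TCA. Stain was 0.4% SRB in 1% acetic acid for 10 min, solubilized in 10 mM Tris base and read at 515 nm. GI50 came from log concentration–growth curves, solving [(Ti−Tz)/(C−Tz)]×100 = 50.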

HCC 2998 [11] = experiment: Growth inhibition of human HCC2998 cells after 48 hrs by SRB assay; conditions: HCC 2998, 48 h; summary of the method: as §3
A549 [12] = experiment: Cytotoxicity against human A549 cells assessed as cell growth at 10^-5 M after 48 hrs by SRB assay; conditions: A549, 48 h, read-out: Activity; summary of the method: as §1
EKVX = experiment: Cytotoxicity against human EKVX cells assessed as cell growth at 10^-5 M after 48 hrs by SRB assay; conditions: read-out: Activity; summary of the method: as §1
NCI-H23 [13] = experiment: Growth inhibition of human NCI-H23 cells after 48 hrs by SRB assay; conditions: NCI-H23, 48 h; summary of the method: as §3
SK-MEL-5 [14] = experiment: Growth inhibition of human SK-MEL-5 cells after 48 hrs by SRB assay; conditions: SK-MEL-5, 48 h, read-out: LC50 (the source's name); summary of the method: as §3
A549 [15] = experiment: Cytotoxicity against human A549 cells assessed as cell growth at 10^-4 M after 48 hrs by SRB assay; conditions: A549, 48 h, read-out: Activity
NCI-H23 [16] = experiment: Growth inhibition of human NCI-H23 cells at 10^-8 M after 48 hrs by SRB assay; set-up: scale not given: the % may be the effect or the level left
NCI-H23 [17] = experiment: Growth inhibition of human NCI-H23 cells at 10^-7 M after 48 hrs by SRB assay; set-up: scale not given: the % may be the effect or the level left
SK-MEL-5 [18] = experiment: Growth inhibition of human SK-MEL-5 cells at 10^-7 M after 48 hrs by SRB assay; set-up: scale not given: the % may be the effect or the level left
SK-MEL-5 [19] = experiment: Growth inhibition of human SK-MEL-5 cells at 10^-6 M after 48 hrs by SRB assay; set-up: scale not given: the % may be the effect or the level left
SK-MEL-5 [20] = experiment: Growth inhibition of human SK-MEL-5 cells at 10^-8 M after 48 hrs by SRB assay; set-up: scale not given: the % may be the effect or the level left

Row | Structure (SMILES) | growth at 10 µM (COLO) [%] | growth at 10 µM (HCT-116) [%] | growth at 10 µM (HT-29) [%] | growth at 10 µM (SNB-19 [1]) [%] | GI50 (PC-3 [2]) [µM] | TGI (PC-3 [2]) [µM] | CC50 (PC-3 [2]) [µM] | growth at 0.1 µM (NCI-H322M) [%] | growth at 0.1 µM (HCC 2998 [3]) [%] | growth at 0.1 µM (UACC-257 [4]) [%] | growth at 100 µM (SF-539) [%] | growth at 100 µM (OVCAR-3 [5]) [%] | growth at 100 µM (PC-3 [6]) [%] | growth at 0.1 µM [7] [%] | growth at 0.01 µM (SF-295) [%] | growth at 0.01 µM (SNB-19 [8]) [%] | growth at 1 µM (SW-620) [%] | growth at 1 µM (M14) [%] | growth at 1 µM (UACC-257 [9]) [%] | GI50 (OVCAR-3 [10]) [µM] | also measured
1 | COc1ccc(-c2nn3cc(-c4ccc(O)cc4O)nc3s2)cc1 | 35 | -62 | 9 | 22 | 1.95 | > 100 | > 100 | 83 | 94 | 92 | -47 | -14 | 1 | 99 | 95 | 93 | 86 | 81 | 83 | 2.54 | growth at 1 µM (HOP-92): 25%; LC50 (concentration causing 50% net cell kill) (OVCAR-3 [10]): > 100 µM; TGI (OVCAR-3 [10]): 8.48 µM; GI50 (CCRF-CEM): 5.08 µM; TGI (CCRF-CEM): > 100 µM; CC50 (CCRF-CEM): > 100 µM; GI50 (HCC 2998 [11]): 4.37 µM; LC50 (concentration causing 50% net cell kill) (HCC 2998 [11]): > 100 µM; TGI (HCC 2998 [11]): 84.4 µM; growth at 10 µM (A549 [12]): 2%; growth at 10 µM (EKVX): 15%
2 | COc1ccc(-c2nn3cc(-c4cccc(N)c4)nc3s2)cc1 | 42 | 16 | 27 | 54 | 1.2 | 20.8 | > 100 | 95 | 96 | 109 | -68 | -74 | -22 | 96 | 95 | 96 | 86 | 94 | 107 | 3.4 | GI50 (NCI-H23 [13]): 4.9 µM; TGI (NCI-H23 [13]): > 100 µM; CC50 (NCI-H23 [13]; read-out: LC50 (the source's name)): > 100 µM; CC50 (SK-MEL-5 [14]): 3.32 µM; growth at 100 µM (A549 [15]): -46%; Activity (NCI-H23 [16]): 92%; Activity (NCI-H23 [17]): 89%; Activity (SK-MEL-5 [18]): 91%; Activity (SK-MEL-5 [19]): 75%; Activity (SK-MEL-5 [20]): 91%; LC50 (concentration causing 50% net cell kill) (OVCAR-3 [10]): 55.2 µM; TGI (OVCAR-3 [10]): 15.9 µM; GI50 (CCRF-CEM): 1.77 µM; TGI (CCRF-CEM): > 100 µM; CC50 (CCRF-CEM): > 100 µM; GI50 (HCC 2998 [11]): 1.08 µM; LC50 (concentration causing 50% net cell kill) (HCC 2998 [11]): > 100 µM; TGI (HCC 2998 [11]): > 100 µM; growth at 10 µM (A549 [12]): 36%; growth at 10 µM (EKVX): 2%

— ChEMBL document CHEMBL2146441, “2,6-Disubstituted imidazo[2,1-b][1,3,4]thiadiazoles: search for anticancer agents” (2012)
